{"data": "Measurements from different studies", "ABL1 H396P": "Tyrosine-protein kinase ABL1 (ABL1, Homo sapiens, UniProt P00519, H396P)", "ABL1 F317L non-phosphorylated": "Tyrosine-protein kinase ABL1, non-phosphorylated (ABL1, Homo sapiens, UniProt P00519, F317L)", "ABL1 T315I non-phosphorylated": "Tyrosine-protein kinase ABL1, non-phosphorylated (ABL1, Homo sapiens, UniProt P00519, T315I)", "ABL1 non-phosphorylated": "Tyrosine-protein kinase ABL1, non-phosphorylated (ABL1, Homo sapiens, UniProt P00519)", "ABL1 E255K phosphorylated": "Tyrosine-protein kinase ABL1, phosphorylated (ABL1, Homo sapiens, UniProt P00519, E255K)", "ABL1 Y253F phosphorylated": "Tyrosine-protein kinase ABL1, phosphorylated (ABL1, Homo sapiens, UniProt P00519, Y253F)", "ABL1 F317I non-phosphorylated": "Tyrosine-protein kinase ABL1, non-phosphorylated (ABL1, Homo sapiens, UniProt P00519, F317I)", "ABL1 H396P non-phosphorylated": "Tyrosine-protein kinase ABL1, non-phosphorylated (ABL1, Homo sapiens, UniProt P00519, H396P)", "ABL1 M351T phosphorylated": "Tyrosine-protein kinase ABL1, phosphorylated (ABL1, Homo sapiens, UniProt P00519, M351T)", "note": "Each line is one published result; the experiments were not run side by side."}
{"SMILES": "N[C@H]1CCN(c2nccc(-c3cnn4ncccc34)n2)C1", "target": "ABL1 H396P", "test": "binding", "conditions": "1 µM", "remaining binding": "58%"}
{"SMILES": "COc1ncc2cc3ccccc3nc2c1C#N", "target": "ABL1 F317L non-phosphorylated", "test": "cell-free assay, competition with immobilised ligand", "conditions": "5 µM", "remaining binding": "100%"}
{"SMILES": "C[C@H](c1ccc(F)cc1)N(Cc1cccc(C(=O)O)c1)C(=O)c1cnc2ccccc2c1", "target": "ABL1 T315I non-phosphorylated", "test": "cell-free assay, competition with immobilised ligand", "conditions": "1 µM", "remaining binding": "85%"}
{"SMILES": "CC1CCCN1c1nccc(-c2cnn3ncccc23)n1 (centres unmarked)", "target": "Tyrosine-protein kinase ABL1 (ABL1, Homo sapiens, UniProt P00519, T315I)", "test": "binding", "conditions": "1 µM", "remaining binding": "100%"}
{"SMILES": "O=C(c1ccc(Nc2ncc(Cl)c(-c3cc4ccccc4s3)n2)cc1)N1CCC(N2CCCC2)CC1", "target": "Tyrosine-protein kinase ABL1, phosphorylated (ABL1, Homo sapiens, UniProt P00519, Q252H)", "test": "binding, competition with immobilised ligand", "conditions": "1 µM", "remaining binding": "12%"}
{"SMILES": "CN(C)c1nccc(-c2cnc3ncccn23)n1", "target": "ABL1 non-phosphorylated", "test": "binding, competition with immobilised ligand", "conditions": "1 µM", "remaining binding": "84%"}
{"SMILES": "O=C(NC[C@@H]1[C@H]2CN(C(=O)OCc3cc(C(F)(F)F)cc(C(F)(F)F)c3)C[C@@H]12)c1ccc2[nH]nnc2c1", "target": "ABL1 E255K phosphorylated", "test": "binding, competition with immobilised ligand", "conditions": "1 µM", "remaining binding": "92%"}
{"SMILES": "COc1cnc(Nc2cccc(S(N)(=O)=O)c2)nc1N1CCN(c2ccccc2)C(=O)C1", "target": "ABL1 T315I non-phosphorylated", "test": "binding, competition with immobilised ligand", "conditions": "1 µM", "remaining binding": "83%"}
{"SMILES": "Cc1cnc(Nc2ccc(C(=O)N3CCC(N4CCCC4)CC3)cc2)nc1-c1cc2ccccc2s1", "target": "Tyrosine-protein kinase ABL1, phosphorylated (ABL1, Homo sapiens, UniProt P00519)", "test": "binding, competition with immobilised ligand", "conditions": "1 µM", "remaining binding": "1.6%"}
{"SMILES": "CN(C)C(=O)Cn1cc(-c2nc([C@@](C)(c3ccc(-c4cnc(N)nc4)cc3)C3CC3)no2)cn1", "target": "Tyrosine-protein kinase ABL1, non-phosphorylated (ABL1, Homo sapiens, UniProt P00519, Q252H)", "test": "cell-free assay, competition with immobilised ligand", "conditions": "1 µM", "remaining binding": "0%"}
{"SMILES": "O=C(c1ccc(Nc2nccc(-c3cc4ccccc4s3)n2)cc1)N1CCC(N2CCCC2)CC1", "target": "ABL1 E255K phosphorylated", "test": "binding, competition with immobilised ligand", "conditions": "1 µM", "remaining binding": "9.9%"}
{"SMILES": "CN(CCCC(F)(F)F)c1nccc(-c2cnn3ncccc23)n1", "target": "ABL1 non-phosphorylated", "test": "binding, competition with immobilised ligand", "conditions": "1 µM", "remaining binding": "76%"}
{"SMILES": "O=C(c1ccc(Nc2ncc(Cl)c(-c3ccc(Cl)s3)n2)cc1)N1CCC(N2CCCC2)CC1", "target": "ABL1 Y253F phosphorylated", "test": "binding, competition with immobilised ligand", "conditions": "1 µM", "remaining binding": "5%"}
{"SMILES": "c1cncc(-c2cccc(Nc3nccc(NC4CCCCC4)n3)c2)c1", "target": "Tyrosine-protein kinase ABL1, phosphorylated (ABL1, Homo sapiens, UniProt P00519, H396P)", "test": "binding, competition with immobilised ligand", "conditions": "10 µM", "remaining binding": "29%"}
{"SMILES": "O=C(NCCCN1CCOCC1)c1ccc(Nc2ncc(Cl)c(-c3ccc(Cl)s3)n2)cc1", "target": "ABL1 T315I non-phosphorylated", "test": "binding, competition with immobilised ligand", "conditions": "1 µM", "remaining binding": "4.5%"}
{"SMILES": "C[C@@H](c1ccc(-n2cnc3c(N)ncnc32)cc1)N1CCc2nn(C)c(Cc3ccccc3)c2C1=O", "target": "ABL1 F317I non-phosphorylated", "test": "binding, competition with immobilised ligand", "conditions": "0.1 µM", "remaining binding": "40%"}
{"SMILES": "O=C(NCC1CCOCC1)c1n[nH]cc1NC(=O)c1c(F)cccc1F", "target": "ABL1 Y253F phosphorylated", "test": "binding, competition with immobilised ligand", "conditions": "1 µM", "remaining binding": "86%"}
{"SMILES": "C=CC(=O)N1CCC(C(=O)NCC(=O)N2CCN(c3nc(-c4cnc(N)nc4C(F)F)nc(N4CCOCC4)n3)CC2)CC1", "target": "ABL1 E255K phosphorylated", "test": "binding, competition with immobilised ligand", "conditions": "1 µM", "remaining binding": "87%"}
{"SMILES": "C[C@@H]1CN(c2cc(-c3nn(C)c4ccc(OC5(C)CC5)cc34)ncn2)C[C@H](C)O1", "target": "ABL1 H396P non-phosphorylated", "test": "cell-free assay, competition with immobilised ligand", "conditions": "1 µM", "remaining binding": "75%"}
{"SMILES": "Nc1ncc2c(n1)-c1c([nH]c3ccc(C#CC4CC4)cc13)CCCC2", "target": "ABL1 F317I non-phosphorylated", "test": "binding, competition with immobilised ligand", "conditions": "1 µM", "remaining binding": "84%"}
{"SMILES": "CC(C)CC(=O)N1CCc2nc(-c3ccc(Br)cc3)nc(N(C)Cc3ccccc3)c2C1", "target": "ABL1 H396P non-phosphorylated", "test": "cell-free assay, competition with immobilised ligand", "conditions": "0.1 µM", "remaining binding": "68%"}
{"SMILES": "CCN1CCN(Cc2ccc(C(=O)Nc3ccc(C)c(Oc4ccc5c(c4)CC(=O)N5)c3)cc2C(F)(F)F)CC1", "target": "ABL1 F317L non-phosphorylated", "test": "binding, competition with immobilised ligand", "conditions": "1 µM", "remaining binding": "2.9%"}
{"SMILES": "N#CC1(c2ccccn2)CCN(Cc2cc(C(=O)N3CCCC3)c(=O)n3ccccc23)CC1", "target": "ABL1 M351T phosphorylated", "test": "cell-free assay, competition with immobilised ligand", "conditions": "1 µM", "remaining binding": "100%"}
{"SMILES": "COc1ccnn2ncc(-c3ccnc(N(C)C)n3)c12", "target": "ABL1 H396P", "test": "binding", "conditions": "1 µM", "remaining binding": "100%"}
{"SMILES": "O=C(Nc1c[nH]nc1C(=O)NC1CCNCC1)c1cc(F)cc(F)c1", "target": "ABL1 non-phosphorylated", "test": "binding, competition with immobilised ligand", "conditions": "1 µM", "remaining binding": "98%"}
{"SMILES": "O=C(NCCCN1CCOCC1)c1ccc(Nc2nccc(-c3cc4ccccc4s3)n2)cc1", "target": "ABL1 F317I non-phosphorylated", "test": "binding, competition with immobilised ligand", "conditions": "1 µM", "remaining binding": "100%"}
{"SMILES": "O=C(Nc1cnc(Oc2ccc(F)cc2)nc1)N1CCc2ncccc2[C@@H]1c1ccc(F)cc1", "target": "ABL1 T315I non-phosphorylated", "test": "cell-free assay, competition with immobilised ligand", "conditions": "1 µM", "remaining binding": "100%"}
{"SMILES": "C[C@@H]1CCN(c2nccc(-c3cnn4ncccc34)n2)C1", "target": "Tyrosine-protein kinase ABL1 (ABL1, Homo sapiens, UniProt P00519, Q252H)", "test": "binding", "conditions": "1 µM", "remaining binding": "81%"}
{"SMILES": "CNC(=O)[C@@H]1CC[C@@H](n2c(-c3ccc4cnccc4c3)nc3ccc(C(=O)NCc4cccc(C(N)=O)c4)cc32)C1", "target": "ABL1 M351T phosphorylated", "test": "binding, competition with immobilised ligand", "conditions": "1 µM", "remaining binding": "92%"}
{"SMILES": "CN(c1nccc(-c2cnn3ncccc23)n1)C1CC1", "target": "Tyrosine-protein kinase ABL1 (ABL1, Homo sapiens, UniProt P00519, E255K)", "test": "binding", "conditions": "1 µM", "remaining binding": "100%"}
{"SMILES": "CC(=O)C1=C(C)N(c2cccc(C(F)(F)F)c2)C(=O)N[C@@H]1c1ccc(C#N)nc1", "target": "Tyrosine-protein kinase ABL1, phosphorylated (ABL1, Homo sapiens, UniProt P00519, T315I)", "test": "cell-free assay, competition with immobilised ligand", "conditions": "1 µM", "remaining binding": "96.9%"}
{"SMILES": "COc1cnc(Nc2cccc(S(N)(=O)=O)c2)nc1N1CCN(c2ccccc2)CC1", "target": "ABL1 Y253F phosphorylated", "test": "binding, competition with immobilised ligand", "conditions": "1 µM", "remaining binding": "73%"}
